Laboratory results taken from ChEMBL document CHEMBL1806394, “Synthesis, in vitro evaluation and molecular docking studies of new triazole derivatives as antifungal agents” (2011).
Converted amounts (≈) assume the structure as drawn.

Assays:
Type in all cases: functional
[1] = system: Candida albicans; experiment: Antifungal activity against Candida albicans SC5314 by micro-broth dilution method
In short: (§1)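 MIC80 determined by broth microdilution following NCCLS methods. C. albicans SC5314 and Y0109 and C. neoformans BLS108 served as quality-control strains and were included in every assay. Fluconazole, itraconazole, voriconazole and amphotericin B were run as positive controls.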

[2] = system: Kluyveromyces marxianus; experiment: Antifungal activity against Candida kefyr by micro-broth dilution method
[3] = system: Candida tropicalis; experiment: Antifungal activity against Candida tropicalis by micro-broth dilution method; in short: as §1
[4] = system: Cryptococcus neoformans; experiment: Antifungal activity against Cryptococcus neoformans BLS108 by micro-broth dilution method; in short: as §1
[5] = system: Candida albicans; experiment: Antifungal activity against Candida albicans Y0109 by micro-broth dilution method; in short: as §1
[6] = system: Aspergillus fumigatus; experiment: Antifungal activity against Aspergillus fumigatus by micro-broth dilution method; in short: as §1
[7] = system: Candida parapsilosis; experiment: Antifungal activity against Candida parapsilosis by micro-broth dilution method; details: Lodderomyces parapsilosis; in short: as §1
[8] = system: Trichophyton rubrum; experiment: Antifungal activity against Trichophyton rubrum by micro-broth dilution method; in short: as §1

Compound	MIC80 [1] [µg/mL]	MIC80 [2] [µg/mL]	MIC80 [3] [µg/mL]	MIC80 [4] [µg/mL]	MIC80 [5] [µg/mL]	MIC80 [6] [µg/mL]	MIC80 [7] [µg/mL]	MIC80 [8] [µg/mL]
C[C@@H]1[C@H](O)[C@@H](C)/C=C/C=C/C=C/C=C/C=C/C=C/C=C/[C@H](O[C@@H]2O[C@H](C)[C@@H](O)[C@H](N)[C@@H]2O)C[C@@H]2O[C@](O)(C[C@@H](O)C[C@@H](O)[C@H](O)CC[C@@H](O)C[C@@H](O)CC(=O)O[C@H]1C)C[C@H](O)[C@H]2C(=O)O [AMPHOTERICIN B]	0.25 (≈ 0.271 µM)	0.25 (≈ 0.271 µM)	1 (≈ 1.08 µM)	1 (≈ 1.08 µM)	0.25 (≈ 0.271 µM)	1 (≈ 1.08 µM)	0.25 (≈ 0.271 µM)	4 (≈ 4.33 µM)
OC(Cn1cncn1)(Cn1cncn1)c1ccc(F)cc1F [FLUCONAZOLE]	0.25 (≈ 0.816 µM)	4 (≈ 13.1 µM)	1 (≈ 3.27 µM)	1 (≈ 3.27 µM)	0.25 (≈ 0.816 µM)	> 64	0.25 (≈ 0.816 µM)	1 (≈ 3.27 µM)
Cc1ccc(C(=O)Nc2ccc(-n3cnn(CC(O)(Cn4cncn4)c4ccc(F)cc4F)c3=O)cc2)cc1 (single isomer, unassigned)	0.0625 (≈ 0.118 µM)	16 (≈ 30.1 µM)	1 (≈ 1.88 µM)	> 64	0.0625 (≈ 0.118 µM)	> 64	0.25 (≈ 0.47 µM)	> 64
O=C(/C=C/c1cccc(Br)c1)Nc1ccc(-n2cnn(CC(O)(Cn3cncn3)c3ccc(F)cc3F)c2=O)cc1 (single isomer, unassigned)	1 (≈ 1.61 µM)	> 64	1 (≈ 1.61 µM)	16 (≈ 25.7 µM)	1 (≈ 1.61 µM)	> 64	16 (≈ 25.7 µM)	> 64
O=C(/C=C/c1ccc(Cl)c(Cl)c1)Nc1ccc(-n2cnn(CC(O)(Cn3cncn3)c3ccc(F)cc3F)c2=O)cc1 (single isomer, unassigned)	4 (≈ 6.53 µM)	> 64	4 (≈ 6.53 µM)	> 64	4 (≈ 6.53 µM)	> 64	64 (≈ 105 µM)	> 64
O=C(/C=C/c1ccccc1F)Nc1ccc(-n2cnn(CC(O)(Cn3cncn3)c3ccc(F)cc3F)c2=O)cc1 (single isomer, unassigned)	1 (≈ 1.78 µM)	> 64	4 (≈ 7.12 µM)	> 64	1 (≈ 1.78 µM)	> 64	4 (≈ 7.12 µM)	> 64
Cc1ccc(/C=C/C(=O)Nc2ccc(-n3cnn(CC(O)(Cn4cncn4)c4ccc(F)cc4F)c3=O)cc2)cc1 (single isomer, unassigned)	1 (≈ 1.79 µM)	> 64	4 (≈ 7.17 µM)	> 64	4 (≈ 7.17 µM)	> 64	> 64	> 64
Cc1ccc(C(=O)Nc2ccc(-n3cnn(CC(O)(Cn4cncn4)c4ccc(F)cc4F)c3=O)cc2)cc1C (single isomer, unassigned)	0.25 (≈ 0.458 µM)	4 (≈ 7.33 µM)	0.25 (≈ 0.458 µM)	64 (≈ 117 µM)	0.25 (≈ 0.458 µM)	> 64	0.25 (≈ 0.458 µM)	> 64
O=C(/C=C/c1cccc(F)c1)Nc1ccc(-n2cnn(CC(O)(Cn3cncn3)c3ccc(F)cc3F)c2=O)cc1 (single isomer, unassigned)	16 (≈ 28.5 µM)	> 64	> 64	> 64	16 (≈ 28.5 µM)	> 64	16 (≈ 28.5 µM)	> 64
O=C(/C=C/c1ccc(F)cc1)Nc1ccc(-n2cnn(CC(O)(Cn3cncn3)c3ccc(F)cc3F)c2=O)cc1 (single isomer, unassigned)	> 64	> 64	> 64	> 64	> 64	> 64	> 64	> 64
Cc1cccc(/C=C/C(=O)Nc2ccc(-n3cnn(CC(O)(Cn4cncn4)c4ccc(F)cc4F)c3=O)cc2)c1C (single isomer, unassigned)	1 (≈ 1.75 µM)	> 64	16 (≈ 28 µM)	> 64	4 (≈ 7 µM)	> 64	> 64	> 64
COc1ccc(C(=O)Nc2ccc(-n3cnn(CC(O)(Cn4cncn4)c4ccc(F)cc4F)c3=O)cc2)cc1 (single isomer, unassigned)	1 (≈ 1.83 µM)	16 (≈ 29.2 µM)	4 (≈ 7.31 µM)	> 64	1 (≈ 1.83 µM)	> 64	1 (≈ 1.83 µM)	> 64
CC(C)(C)c1ccc(C(=O)Nc2ccc(-n3cnn(CC(O)(Cn4cncn4)c4ccc(F)cc4F)c3=O)cc2)cc1 (single isomer, unassigned)	0.0625 (≈ 0.109 µM)	> 64	0.25 (≈ 0.436 µM)	64 (≈ 112 µM)	1 (≈ 1.74 µM)	> 64	0.0625 (≈ 0.109 µM)	4 (≈ 6.97 µM)
Cc1cccc(C(=O)Nc2ccc(-n3cnn(CC(O)(Cn4cncn4)c4ccc(F)cc4F)c3=O)cc2)c1 (single isomer, unassigned)	0.0625 (≈ 0.118 µM)	> 64	1 (≈ 1.88 µM)	> 64	0.0625 (≈ 0.118 µM)	> 64	0.0625 (≈ 0.118 µM)	> 64
N#Cc1cccc(/C=C/C(=O)Nc2ccc(-n3cnn(CC(O)(Cn4cncn4)c4ccc(F)cc4F)c3=O)cc2)c1 (single isomer, unassigned)	16 (≈ 28.1 µM)	> 64	64 (≈ 113 µM)	> 64	16 (≈ 28.1 µM)	> 64	16 (≈ 28.1 µM)	> 64
O=C(Nc1ccc(-n2cnn(CC(O)(Cn3cncn3)c3ccc(F)cc3F)c2=O)cc1)c1ccc(F)cc1 (single isomer, unassigned)	0.0625 (≈ 0.117 µM)	4 (≈ 7.47 µM)	0.0625 (≈ 0.117 µM)	64 (≈ 120 µM)	1 (≈ 1.87 µM)	> 64	0.0625 (≈ 0.117 µM)	16 (≈ 29.9 µM)
CCC(C)n1ncn(-c2ccc(N3CCN(c4ccc(OCC5COC(Cn6cncn6)(c6ccc(Cl)cc6Cl)O5)cc4)CC3)cc2)c1=O (stereo not given) [ITRACONAZOLE]	0.0625 (≈ 0.0886 µM)	0.0625 (≈ 0.0886 µM)	0.0625 (≈ 0.0886 µM)	0.0625 (≈ 0.0886 µM)	0.0625 (≈ 0.0886 µM)	0.0625 (≈ 0.0886 µM)	0.0625 (≈ 0.0886 µM)	0.0625 (≈ 0.0886 µM)
Cc1ccccc1C(=O)Nc1ccc(-n2cnn(CC(O)(Cn3cncn3)c3ccc(F)cc3F)c2=O)cc1 (single isomer, unassigned)	0.25 (≈ 0.47 µM)	> 64	1 (≈ 1.88 µM)	> 64	0.0625 (≈ 0.118 µM)	> 64	0.0156 (≈ 0.0293 µM)	> 64
O=C(/C=C/c1ccccc1[N+](=O)[O-])Nc1ccc(-n2cnn(CC(O)(Cn3cncn3)c3ccc(F)cc3F)c2=O)cc1 (single isomer, unassigned)	1 (≈ 1.7 µM)	> 64	1 (≈ 1.7 µM)	> 64	1 (≈ 1.7 µM)	> 64	1 (≈ 1.7 µM)	> 64
O=C(/C=C/c1cccc([N+](=O)[O-])c1)Nc1ccc(-n2cnn(CC(O)(Cn3cncn3)c3ccc(F)cc3F)c2=O)cc1 (single isomer, unassigned)	0.00024 (≈ 0.000408 µM)	16 (≈ 27.2 µM)	0.25 (≈ 0.425 µM)	> 64	0.00024 (≈ 0.000408 µM)	> 64	0.0039 (≈ 0.00663 µM)	64 (≈ 109 µM)
